Measurements collected from several papers.
Each line is one published result; the experiments were not run side by side.
Cell line: A549
Effect on: cell growth or viability

The IC50 of `COc1cccc2c1C(=O)c1c(O)c3c(c(O)c1C2=O)C[C@@](O)(C(=O)CO)C[C@@H]3O[C@H]1C[C@H](N)[C@H](O)[C@H](C)O1` is reported as 520 nM (MTT; 72 h).
`COc1ccc2/c(=N/c3ccccc3NC(=O)[C@@H](N)C(C)(C)C)cc(-c3ccc4c(c3)OCCO4)oc2c1` gave an inhibition of 6.77% (CCK-8; 1 µM).
`COc1ccc(NC(=O)Nc2cccc(-c3cn(Cc4ccc(Br)cc4)nn3)c2)cc1` has a viability of 271% (CCK-8; 50 µM; 72 h).
For `O=C(NCc1cn(Cc2ccc(Br)cc2)nn1)Nc1ccc(Cl)cc1`, the viability was 102% (CCK-8; 20 µM; 72 h).
With `COc1ccc(NC(=O)NCc2cn(Cc3ccc(Cl)cc3)nn2)cc1` the viability was 71.9% (CCK-8; 20 µM; 72 h).
For `COc1cccc(NC(=O)Nc2nc3cc(-c4ccc5ncn(Cc6ccccc6)c(=O)c5c4)ccc3s2)c1`, the IC50 was 3390 nM (MTT; 72 h).
The IC50 of `CCCCCC(=O)Nc1ccc(-c2ccc3ncn(CCCC)c(=O)c3c2)cn1` is reported as 1340 nM (CCK-8; 72 h).
With `C[C@H](N)C(=O)Nc1ccccc1/N=c1\cc(-c2ccc3c(c2)OCO3)oc2ccccc12` the inhibition was -2.13% (CCK-8; 1 µM).
For `N#CSCCCCOc1ccc2c(-c3ccccc3)cc(=O)oc2c1`, the GI50 was 36000 nM (SRB).
The inhibition of `COc1ccc2/c(=N/c3ccccc3NC(=O)[C@@H](N)CO)cc(-c3ccc4c(c3)OCCO4)oc2c1` is reported as 1.6% (CCK-8; 1 µM).
`CCOc1ccc(C(=O)CC(SCc2ccc(Cl)cc2)C(=O)OC)cc1` (stereo not drawn) gave an EC50 of greater than 250000 nM (MTT; 48 h).
`COc1ccc(NC(=O)Nc2ccc(-c3cn(Cc4ccc(Cl)cc4)nn3)cc2)cc1` gave a viability of 98.3% (CCK-8; 50 µM; 72 h).
`C#CCn1cnc2ccc(-c3ccc(NC(=O)CCCC)nc3)cc2c1=O` has an IC50 of greater than 10000 nM (CCK-8; 72 h).
`C[C@H](N)C(=O)Nc1ccccc1/N=c1\cc(-c2ccc3c(c2)OCCO3)oc2c([N+](=O)[O-])cccc12` has an inhibition of 0.38% (CCK-8; 1 µM).
With `O=C(Nc1ccc(-c2cn(Cc3ccc(Cl)cc3)nn2)cc1)Nc1ccccc1Br` the viability was 107% (CCK-8; 50 µM; 72 h).
The IC50 of `CCCCNC(=O)Nc1ccc(-c2ccc3ncn(CCCC)c(=O)c3c2)cn1` is reported as 1390 nM (CCK-8; 72 h).
`CCNc1nc2ccc(-c3c/c(=N\c4ccccc4NC(=O)CCN)c4ccccc4o3)cc2o1` has an inhibition of 14.1% (CCK-8; 1 µM).
For `COc1ccc(NC(=O)Nc2cccc(-c3cn(Cc4ccc(Cl)cc4)nn3)c2)cc1`, the viability was 270% (CCK-8; 50 µM; 72 h).
`CCCCCCCCCCCCCCCCCCOc1ccc(CC(=O)OCC[N+](C)(C)C)cc1` gave an inhibition of 5.41% (SRB; 10 µM).
With `Cc1ccc(C(=O)Nc2ccc(-c3ccc4ncn(Cc5ccccc5)c(=O)c4c3)cn2)cc1` the IC50 was greater than 10000 nM (CCK-8; 72 h).
With `COc1cccc2c1C(=O)c1c(O)c3c(c(O)c1C2=O)C[C@@](O)(C(=O)CO)C[C@@H]3O[C@H]1C[C@H](N)[C@H](O)[C@H](C)O1` the IC50 was 307 nM (MTT).
For `O=C(Nc1ccc(-c2cn(Cc3ccc(Br)cc3)nn2)cc1)Nc1ccccc1Br`, the viability was 89% (CCK-8; 50 µM; 72 h).
The IC50 of `Cc1cccc(NC(=O)Nc2ccc(-c3ccc4ncn(Cc5ccccc5)c(=O)c4c3)cn2)c1` is reported as greater than 10000 nM (CCK-8; 72 h).
The inhibition of `CCCCCCCCCCCCCCCCCCOc1ccccc1CC(=O)OCC[N+]1(C)CCCCC1` is reported as 57.8% (SRB; 10 µM).
For `COc1ccc2/c(=N/c3ccccc3NC(=O)N3CCOCC3)cc(-c3ccc4c(c3)OCCO4)oc2c1`, the inhibition was 2.09% (CCK-8; 1 µM).
`COc1ccc(Cn2cnc3ccc(-c4ccc(NC(=O)c5ccccc5)nc4)cc3c2=O)cc1` gave an IC50 of greater than 10000 nM (CCK-8; 72 h).
`CCCCCCCCCCCCCCCCCCOc1ccc(CC(=O)OCCC[N+](C)(C)C)cc1` has an inhibition of 21.9% (SRB; 10 µM).
For `O=C(Nc1ccc(Cl)cc1)Nc1ccc(-c2cn(Cc3cccc(Cl)c3)nn2)cc1`, the viability was 73.2% (CCK-8; 50 µM; 72 h).
`COc1ccc(NC(=O)NCc2cn(Cc3ccccc3C)nn2)cc1` gave a viability of 68% (CCK-8; 50 µM; 72 h).
`NCCC(=O)Nc1ccccc1/N=c1\cc(-c2ccc3nc(N)oc3c2)oc2ccc(O)cc12` has an inhibition of 13.9% (CCK-8; 1 µM).
The IC50 of `CCCCC(=O)Nc1ccc(-c2ccc3ncn(CCCF)c(=O)c3c2)cn1` is reported as 1790 nM (CCK-8; 72 h).
For `O=C(NCc1cn(Cc2ccc(Cl)cc2)nn1)Nc1ccccc1Br`, the viability was 86.1% (CCK-8; 50 µM; 72 h).
`COc1ccc(NC(=O)Nc2cccc(-c3cn(Cc4ccc(C)cc4)nn3)c2)cc1` gave a viability of 146% (CCK-8; 20 µM; 72 h).
`CCCC(=O)Nc1ccc(-c2ccc3ncn(Cc4ccccc4)c(=O)c3c2)cn1` has an IC50 of greater than 10000 nM (CCK-8; 72 h).
With `O=C(Nc1ccc(Cl)cc1)Nc1ccc(-c2cn(Cc3ccc(Cl)cc3)nn2)cc1` the viability was 73.2% (CCK-8; 20 µM; 72 h).
`COc1ccc(NC(=O)Nc2ccc(-c3cn(Cc4cccc(Cl)c4)nn3)cc2)cc1` gave a viability of 91.2% (CCK-8; 50 µM; 72 h).
`CCCCCCCCCCCCCCCCCCOc1ccccc1CC(=O)OCC[N+](CC)(CC)CC` has an inhibition of 70.7% (SRB; 10 µM).
`O=C(NCc1cn(Cc2cccc(Cl)c2)nn1)Nc1ccc(Cl)cc1` has a viability of 79.5% (CCK-8; 50 µM; 72 h).
`CC(C)(C)[C@H](N)C(=O)Nc1ccccc1/N=c1\cc(-c2ccc3c(c2)OCO3)oc2ccccc12` gave an inhibition of 3.13% (CCK-8; 1 µM).
